Laboratory results as given in ChEMBL document CHEMBL1147105, “In vitro and in vivo activities of PD 0305970 and PD 0326448, new bacterial gyrase/topoisomerase inhibitors with potent antibacterial activities versus multidrug-resistant gram-positive and fastidious organism groups” (2007).
In brackets after ≈: the same amount, converted by molar mass.

Legend:
Moraxella catarrhalis [1] = assay: Antibacterial activity against beta-lactamase negative Moraxella catarrhalis; type: functional
Corynebacterium jeikeium = assay: Antibacterial activity against Corynebacterium jeikeium; type: functional
Procedure, shortened: (§1)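 Broth microdilution MIC following CLSI guidelines, in cation-adjusted Mueller-Hinton broth containing 3% lysed horse blood, incubated at 35°C. Clinical isolates with identity confirmed. Reported as MIC range, MIC50 and MIC90.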

Staphylococcus warneri = assay: Antibacterial activity against Staphylococcus warneri; type: functional
Procedure, shortened: (§2)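 Broth microdilution MIC following CLSI guidelines, in cation-adjusted Mueller-Hinton broth, incubated at 35°C. Recent clinical isolates and reference strains, with identity confirmed by automated and standard microbiological methods. Results reported as MIC range, MIC50 and MIC90.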

Streptococcus pneumoniae [2] = assay: Antibacterial activity against penicillin-susceptible Streptococcus pneumoniae; type: functional
Procedure, shortened: (§3)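 Broth microdilution MIC per CLSI guidelines, incubated at 35°C. Cation-adjusted Mueller-Hinton broth for nonfastidious organisms and staphylococci. Streptococci tested in the same broth with 3% lysed horse blood. Anaerobes tested in supplemented Brucella broth inside an anaerobe chamber (5% CO2, 5% H2, 90% N2), read after 48 h. Strains were mainly recent clinical isolates with confirmed identity.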

Clostridioides difficile = assay: Antibacterial activity against Clostridium difficile; type: functional
Procedure, shortened: (§4)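 Anaerobic broth microdilution MIC following CLSI guidelines, in supplemented Brucella broth. Run in an anaerobe chamber under 5% CO2, 5% H2 and 90% N2 at 35°C, and read after 48 h. Reported as MIC range, MIC50 and MIC90.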

Morganella morganii = assay: Antibacterial activity against Morganella morganii; type: functional; procedure, shortened: as §2
Streptococcus viridans = assay: Antibacterial activity against Streptococcus viridans; type: functional
Procedure, shortened: (§5)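 Broth microdilution MIC following CLSI guidelines, in cation-adjusted Mueller-Hinton broth with 3% lysed horse blood. Plates incubated at 35°C. Clinical isolates and reference strains, with identity confirmed by standard microbiological methods.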

Staphylococcus aureus = assay: Antibacterial activity against oxacillin and levofloxacin-resistant Staphylococcus aureus; type: functional; procedure, shortened: as §3
Moraxella catarrhalis [3] = assay: Antibacterial activity against beta-lactamase positive Moraxella catarrhalis; type: functional
Legionella pneumophila = assay: Antibacterial activity against Legionella pneumophila; type: functional
Procedure, shortened: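 Broth microdilution MIC per CLSI guidelines, run in buffered yeast extract α-ketoglutarate broth at 35°C and read after 48 h.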

[4] = tested on: Staphylococcus epidermidis; assay: Antibacterial activity against oxacillin-resistant Staphylococcus epidermidis; type: functional; procedure, shortened: as §3
Neisseria meningitidis = assay: Antibacterial activity against Neisseria meningitidis; type: functional
Procedure, shortened: (§6)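 MIC by broth microdilution in gonococcal broth, incubated at 35°C in 5% CO2. Reported as MIC range, MIC50 and MIC90.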

Bacteroides fragilis = assay: Antibacterial activity against Bacteroides fragilis; type: functional; procedure, shortened: as §4
Bacteroides ovatus = assay: Antibacterial activity against Bacteroides ovatus; type: functional; procedure, shortened: as §4
Escherichia coli = assay: Antibacterial activity against Escherichia coli; type: functional; procedure, shortened: as §2
Klebsiella pneumoniae = assay: Antibacterial activity against beta-lactamase positive Klebsiella pneumoniae; type: functional
Procedure, shortened: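 MIC by CLSI broth microdilution for nonfastidious organisms, in cation-adjusted Mueller-Hinton broth incubated at 35°C.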

Hoylesella oralis = assay: Antibacterial activity against Prevotella oralis; type: functional; procedure, shortened: as §4
Anaerococcus prevotii = assay: Antibacterial activity against Peptostreptococcus prevotii; type: functional; procedure, shortened: as §4
Corynebacterium sp. = assay: Antibacterial activity against Corynebacterium sp.; type: functional; procedure, shortened: as §1
Finegoldia magna = assay: Antibacterial activity against Peptostreptococcus magnus; type: functional; procedure, shortened: as §4
[5] = tested on: Parabacteroides distasonis; assay: Antimicrobial activity against Bacteroides distasonis; type: functional
Procedure, shortened: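 Anaerobic broth microdilution MIC following CLSI guidelines, in supplemented Brucella broth. Incubated at 35°C in a chamber under 5% CO2, 5% H2 and 90% N2. Read after 48 h.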

Enterococcus faecium [6] = assay: Antibacterial activity against VanA-resistant Enterococcus faecium; type: functional; procedure, shortened: as §3
Haemophilus influenzae = assay: Antibacterial activity against beta-lactamase positive Haemophilus influenzae; type: functional
Procedure, shortened: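 Broth microdilution MIC following CLSI guidelines, in Haemophilus test medium at 35°C.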

Enterococcus faecium [7] = assay: Antibacterial activity against VanB-resistant Enterococcus faecium; type: functional; procedure, shortened: as §3
Shigella dysenteriae = assay: Antibacterial activity against Shigella dysenteriae; type: functional
Streptococcus pyogenes = assay: Antibacterial activity against Streptococcus pyogenes; type: functional; procedure, shortened: as §5
[8] = tested on: Staphylococcus saprophyticus; assay: Antibacterial activity against Staphylococcus saprophyticus; type: functional; procedure, shortened: as §2
Acinetobacter sp. = assay: Antibacterial activity against Acinetobacter sp.; type: functional; procedure, shortened: as §2
Salmonella typhimurium = assay: Antibacterial activity against Salmonella enterica serovar Typhimurium; type: functional, Salmonella enterica subsp. enterica serovar Typhimurium; procedure, shortened: as §2
Proteus vulgaris = assay: Antibacterial activity against Proteus vulgaris; type: functional; procedure, shortened: as §2
[9] = tested on: Peptoniphilus asaccharolyticus; assay: Antibacterial activity against Peptostreptococcus asaccharolyticus; type: functional; procedure, shortened: as §4
[10] = tested on: Peptostreptococcus anaerobius; assay: Antibacterial activity against Peptostreptococcus anaerobius; type: functional; procedure, shortened: as §4
Enterococcus faecalis = assay: Antibacterial activity against VanA-resistant Enterococcus faecalis; type: functional; procedure, shortened: as §3
Burkholderia cepacia = assay: Antibacterial activity against Burkholderia cepacia; type: functional; procedure, shortened: as §2
Streptococcus salivarius = assay: Antibacterial activity against Streptococcus salivarius; type: functional; procedure, shortened: as §5
Shigella sonnei = assay: Antibacterial activity against Shigella sonnei; type: functional; procedure, shortened: as §2
Fusobacterium nucleatum = assay: Antibacterial activity against Fusobacterium nucleatum; type: functional; procedure, shortened: as §4
Prevotella sp. = assay: Antibacterial activity against Prevotella sp.; type: functional; procedure, shortened: as §4
Salmonella enteritidis = assay: Antibacterial activity against Salmonella enterica serovar Enteritidis; type: functional, Salmonella enterica subsp. enterica serovar Enteritidis; procedure, shortened: as §2
Neisseria gonorrhoeae = assay: Antibacterial activity against Neisseria gonorrhoeae; type: functional; procedure, shortened: as §6
Streptococcus pneumoniae [11] = assay: Antibacterial activity against levofloxacin-resistant Streptococcus pneumoniae; type: functional; procedure, shortened: as §3
Cutibacterium acnes = assay: Antibacterial activity against Propionibacterium acnes; type: functional
Pseudomonas aeruginosa = assay: Antibacterial activity against Pseudomonas aeruginosa; type: functional; procedure, shortened: as §2
Streptococcus pneumoniae [12] = assay: Antibacterial activity against penicillin-intermediate resistant Streptococcus pneumoniae; type: functional; procedure, shortened: as §3
Klebsiella oxytoca = assay: Antibacterial activity against Klebsiella oxytoca; type: functional; procedure, shortened: as §2

## Cc1c(N2CC[C@@H]([C@H](C)N)C2)c(F)cc2c(=O)[nH]c(=O)n(C3CC3)c12
Moraxella catarrhalis [1]
  MIC50: 0.5 µg/mL (≈ 1.44 µM)
  MIC90: 1 µg/mL (≈ 2.89 µM)
Corynebacterium jeikeium
  MIC50: 0.5 µg/mL (≈ 1.44 µM)
  MIC90: 1 µg/mL (≈ 2.89 µM)
Staphylococcus warneri
  MIC: 0.125 µg/mL (≈ 0.361 µM)
Streptococcus pneumoniae [2]
  MIC50: 0.03 µg/mL (≈ 0.0866 µM)
  MIC90: 0.06 µg/mL (≈ 0.173 µM)
Clostridioides difficile
  MIC50: 2 µg/mL (≈ 5.77 µM)
  MIC90: 8 µg/mL (≈ 23.1 µM)
Morganella morganii
  MIC50: 2 µg/mL (≈ 5.77 µM)
  MIC90: 32 µg/mL (≈ 92.4 µM)
Streptococcus viridans
  MIC50: 0.03 µg/mL (≈ 0.0866 µM)
  MIC90: 0.06 µg/mL (≈ 0.173 µM)
Staphylococcus aureus
  MIC50: 1 µg/mL (≈ 2.89 µM)
  MIC90: 4 µg/mL (≈ 11.5 µM)
Moraxella catarrhalis [3]
  MIC50: 0.5 µg/mL (≈ 1.44 µM)
  MIC90: 0.5 µg/mL (≈ 1.44 µM)
Legionella pneumophila
  MIC50: 0.5 µg/mL (≈ 1.44 µM)
  MIC90: 0.5 µg/mL (≈ 1.44 µM)
[4]
  MIC50: 0.25 µg/mL (≈ 0.722 µM)
  MIC90: 0.25 µg/mL (≈ 0.722 µM)
Neisseria meningitidis
  MIC50: 0.5 µg/mL (≈ 1.44 µM)
  MIC90: 1 µg/mL (≈ 2.89 µM)
Bacteroides fragilis
  MIC50: 8 µg/mL (≈ 23.1 µM)
  MIC90: 16 µg/mL (≈ 46.2 µM)
Bacteroides ovatus
  MIC50: 16 µg/mL (≈ 46.2 µM)
  MIC90: 32 µg/mL (≈ 92.4 µM)
Escherichia coli
  MIC50: 2 µg/mL (≈ 5.77 µM)
  MIC90: 8 µg/mL (≈ 23.1 µM)
Klebsiella pneumoniae
  MIC50: 8 µg/mL (≈ 23.1 µM)
  MIC90: 64 µg/mL (≈ 185 µM)
Hoylesella oralis
  MIC50: 0.5 µg/mL (≈ 1.44 µM)
  MIC90: 2 µg/mL (≈ 5.77 µM)
Anaerococcus prevotii
  MIC: 0.06 µg/mL (≈ 0.173 µM)
Corynebacterium sp.
  MIC50: 0.5 µg/mL (≈ 1.44 µM)
  MIC90: 1 µg/mL (≈ 2.89 µM)
Finegoldia magna
  MIC: 0.06 µg/mL (≈ 0.173 µM)
[5]
  MIC50: 16 µg/mL (≈ 46.2 µM)
  MIC90: 32 µg/mL (≈ 92.4 µM)
Enterococcus faecium [6]
  MIC50: 1 µg/mL (≈ 2.89 µM)
  MIC90: 2 µg/mL (≈ 5.77 µM)
Haemophilus influenzae
  MIC50: 0.5 µg/mL (≈ 1.44 µM)
  MIC90: 1 µg/mL (≈ 2.89 µM)
Enterococcus faecium [7]
  MIC: 1 µg/mL (≈ 2.89 µM)
Shigella dysenteriae
  MIC50: 2 µg/mL (≈ 5.77 µM)
  MIC90: 4 µg/mL (≈ 11.5 µM)
Streptococcus pyogenes
  MIC50: 0.03 µg/mL (≈ 0.0866 µM)
  MIC90: 0.03 µg/mL (≈ 0.0866 µM)
[8]
  MIC50: 0.125 µg/mL (≈ 0.361 µM)
  MIC90: 0.5 µg/mL (≈ 1.44 µM)
Acinetobacter sp.
  MIC50: 4 µg/mL (≈ 11.5 µM)
  MIC90: 64 µg/mL (≈ 185 µM)
Salmonella typhimurium
  MIC50: 2 µg/mL (≈ 5.77 µM)
  MIC90: 4 µg/mL (≈ 11.5 µM)
Proteus vulgaris
  MIC: 2 µg/mL (≈ 5.77 µM)
[9]
  MIC: 0.06 µg/mL (≈ 0.173 µM)
[10]
  MIC: 0.06 µg/mL (≈ 0.173 µM)
Enterococcus faecalis
  MIC: 0.25 µg/mL (≈ 0.722 µM)
Burkholderia cepacia
  MIC50: 32 µg/mL (≈ 92.4 µM)
  MIC90: > 64 µg/mL
Streptococcus salivarius
  MIC50: 0.03 µg/mL (≈ 0.0866 µM)
  MIC90: 0.06 µg/mL (≈ 0.173 µM)
Shigella sonnei
  MIC50: 2 µg/mL (≈ 5.77 µM)
  MIC90: 4 µg/mL (≈ 11.5 µM)
Fusobacterium nucleatum
  MIC: 0.125 µg/mL (≈ 0.361 µM)
Prevotella sp.
  MIC50: 0.5 µg/mL (≈ 1.44 µM)
  MIC90: 2 µg/mL (≈ 5.77 µM)
Salmonella enteritidis
  MIC50: 2 µg/mL (≈ 5.77 µM)
  MIC90: 4 µg/mL (≈ 11.5 µM)
Neisseria gonorrhoeae
  MIC50: 0.5 µg/mL (≈ 1.44 µM)
  MIC90: 1 µg/mL (≈ 2.89 µM)
Streptococcus pneumoniae [11]
  MIC50: 0.06 µg/mL (≈ 0.173 µM)
  MIC90: 0.06 µg/mL (≈ 0.173 µM)
Cutibacterium acnes
  MIC50: 4 µg/mL (≈ 11.5 µM)
  MIC90: 8 µg/mL (≈ 23.1 µM)
Pseudomonas aeruginosa
  MIC50: 8 µg/mL (≈ 23.1 µM)
  MIC90: > 64 µg/mL
Streptococcus pneumoniae [12]
  MIC50: 0.06 µg/mL (≈ 0.173 µM)
  MIC90: 0.125 µg/mL (≈ 0.361 µM)
Klebsiella oxytoca
  MIC50: 2 µg/mL (≈ 5.77 µM)
  MIC90: 16 µg/mL (≈ 46.2 µM)
